For assay [1], the target named is Signal transducer and activator of transcription 3 (Homo sapiens) (UniProt P40763). In words: Inhibition of STAT3 phosphorylation in human MIA PaCa-2 cells at 0.5 to 1 uM after 16 hrs by western blot analysis. The assay is classed as cell-based. Conditions: dose 0.5-1 µM. The method, boiled down:
(§1)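 Cells were seeded in 6-well plates (BxPC-3 500 × 10^3, MIA PaCa-2 200 × 10^3 cells/well) and exposed to compound for 16 h. Lysis was at 4 °C by sonication in Tris/NaCl/Triton/SDS buffer, pH 7.4, with protease and phosphatase inhibitors. Lysates were run on SDS-PAGE, transferred to PVDF and probed for STAT3, pSTAT3 and NQO1 with GAPDH as loading control. Immunoblots were imaged on an Odyssey system.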
(A western blot detects proteins with antibodies after separation by electrophoresis.)

Assay [2] has the same target. In words: Inhibition of STAT3 phosphorylation in human BxPC-3 cells at 1 uM after 16 hrs by western blot analysis. The assay is classed as cell-based. The procedure, abridged: as §1
A further assay has as its system BXPC-3. Nature of the assay: Reduction in NQO1 expression in human BxPC-3 cells at 2 to 6 uM incubated for 12 hrs in presence of proteasome inhibitor MG132 by western blot analysis. The assay is classed as functional, cell-based. Conditions: dose 2-6 µM. The procedure, abridged: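 Immunoblot of BxPC-3 cells given a 2 h pretreatment with MG132 at 10 μM, then test agent for 12 h. Cell lysis, BCA assay, SDS-PAGE/PVDF, probed for STAT3, pSTAT3 and NQO1 with GAPDH as reference.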

Assay [3] deals with Protein cereblon/E3 ubiquitin-protein ligase DTX3L (Homo sapiens) (UniProt Q96SW2+Q8TDB6). Nature of the assay: Protac activity at CRBN/DTX3L in human BxPC-3 cells assessed as DTX3L degradation incubated for 16 hrs by proteomic analysis. In kind it is cell-based. The procedure, abridged: (§2)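 TMT 10plex proteomics. […] Samples (75 μg) were reduced with DTT, alkylated with 2-chloroacetamide, acetone-precipitated, trypsin-digested overnight at 37 °C and TMT-labeled for LC-MS/MS relative quantitation.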
Protein cereblon/E3 ubiquitin-protein ligase DTX3L (Homo sapiens), sequence (Q96SW2 whole entry, looked up, other chains not shown): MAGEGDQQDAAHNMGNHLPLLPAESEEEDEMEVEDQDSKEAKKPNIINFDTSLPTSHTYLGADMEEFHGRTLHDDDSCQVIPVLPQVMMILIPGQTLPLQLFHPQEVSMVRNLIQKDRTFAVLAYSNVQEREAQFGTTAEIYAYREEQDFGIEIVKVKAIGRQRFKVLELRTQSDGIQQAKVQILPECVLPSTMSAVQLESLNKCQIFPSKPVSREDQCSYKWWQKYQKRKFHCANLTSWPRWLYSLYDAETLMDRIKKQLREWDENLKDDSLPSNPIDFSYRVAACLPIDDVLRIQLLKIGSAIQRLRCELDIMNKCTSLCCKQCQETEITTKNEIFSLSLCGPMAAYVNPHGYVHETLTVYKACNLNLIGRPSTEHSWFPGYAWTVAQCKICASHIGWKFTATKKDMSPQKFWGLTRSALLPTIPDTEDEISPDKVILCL

The target of assay [4] is Protein cereblon/45 kDa calcium-binding protein (Homo sapiens) (UniProt Q96SW2+Q9BRK5). In words: Protac activity at CRBN/SDF4 in human BxPC-3 cells assessed as SDF4 degradation incubated for 16 hrs by proteomic analysis. The assay is classed as cell-based. The method, boiled down: as §2
Assay [5] addresses Protein cereblon/Signal transducer and activator of transcription 2 (Homo sapiens) (UniProt Q96SW2+P52630). Nature of the assay: Protac activity at CRBN/STAT2 in human BxPC-3 cells assessed as STAT2 degradation incubated for 16 hrs by proteomic analysis. In kind it is cell-based. The method, boiled down: as §2
Assay [6] deals with Protein cereblon/Cyclin-D1-binding protein 1 (Homo sapiens) (UniProt Q96SW2+O95273). Nature of the assay: Protac activity at CRBN/CCNDBP1 in human BxPC-3 cells assessed as CCNDBP1 degradation incubated for 16 hrs by proteomic analysis. In kind it is cell-based. The method, boiled down:
as §2

Assay [7] in a line: Upregulation of ceramide glucosyltransferase protein levels in human BxPC-3 cells incubated for 16 hrs by proteomic analysis. The assay is classed as functional. The method, boiled down:
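BxPC-3 cells exposed to compound (2 μM) or DMSO control for 16 h, then lysed in RIPA buffer at 4 °C. Protein quantified by BCA; 75 μg per sample. TMT 10plex labeling: DTT reduction (1 h, 55 °C), 2-chloroacetamide alkylation (30 min, RT), acetone precipitation, overnight trypsin digestion at 37 °C, then LC-tandem MS relative quantitation. Control and treated samples run in triplicate.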

Assay [8] deals with T1, Protein cereblon/E3 ubiquitin-protein ligase ZFP91 (Homo sapiens, UniProt Q96SW2+Q96JP5). Nature of the assay: Protac activity at CRBN/ZFP91 in human MIA PaCa-2 cells assessed as ZF91 protein degradation at 0.1 to 0.5 uM incubated for 16 hrs in presence of proteasome inhibitor carfilzomib by western blot analysis. Conditions: dose 0.1-0.5 µM. The assay is classed as cell-based.
T1 sequence (Q96JP5 2-570 partner limits assumed): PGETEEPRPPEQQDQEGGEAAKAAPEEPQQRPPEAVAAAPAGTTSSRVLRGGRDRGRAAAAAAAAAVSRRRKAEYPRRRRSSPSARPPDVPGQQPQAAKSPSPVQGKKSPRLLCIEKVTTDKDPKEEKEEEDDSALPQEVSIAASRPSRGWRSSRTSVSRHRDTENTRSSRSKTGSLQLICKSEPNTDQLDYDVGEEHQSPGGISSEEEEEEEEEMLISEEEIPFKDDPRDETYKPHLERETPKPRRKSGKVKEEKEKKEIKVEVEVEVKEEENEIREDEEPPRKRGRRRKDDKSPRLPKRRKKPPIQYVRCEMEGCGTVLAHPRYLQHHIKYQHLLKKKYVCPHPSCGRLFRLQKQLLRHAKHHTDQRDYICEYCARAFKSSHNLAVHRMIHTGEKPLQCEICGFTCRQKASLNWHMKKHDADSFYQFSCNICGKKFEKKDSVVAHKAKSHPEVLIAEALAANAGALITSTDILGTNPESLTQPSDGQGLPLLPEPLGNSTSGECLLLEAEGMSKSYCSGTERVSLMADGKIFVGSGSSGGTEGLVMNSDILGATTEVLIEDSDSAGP
T1 sequence (Q96SW2 whole entry): as the sequence (Q96SW2 whole entry, looked up, other chains not shown) above

The target of assay [9] is Protein cereblon/Signal transducer and activator of transcription 3 (Homo sapiens, UniProt P40763+Q96SW2). In words: Protac activity at CRBN/STAT3 in human BxPC-3 cells assessed as increase in inhibition of STAT3 protein levels at 2 to 3 uM incubated for 16 hrs in presence of protein synthesis inhibitor cycloheximide by western blot analysis. In kind it is cell-based. To be noted: dose 2-3 µM. The method, boiled down:
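BxPC-3 cells pretreated 1 h with cycloheximide, then test agent for 16 h. Lysates immunoblotted for STAT3 and NQO1 against GAPDH, fluorescent imaging.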

For assay [10], the target named is Protein cereblon/Agrin (Homo sapiens) (UniProt Q96SW2+O00468). In words: Protac activity at CRBN/Agrin in human BxPC-3 cells assessed as Agrin degradation incubated for 16 hrs by proteomic analysis. The assay is classed as cell-based. The method, boiled down:
as §2

Assay [11] deals with Protein cereblon/Methylated-DNA--protein-cysteine methyltransferase (Homo sapiens) (UniProt P16455+Q96SW2). In words: Protac activity at CRBN/MGMT in human BxPC-3 cells assessed as MGMT degradation incubated for 16 hrs by proteomic analysis. The assay is classed as cell-based. The method, boiled down:
as §2

A short description of assay [12]: Upregulation of Arx protein levels in human BxPC-3 cells incubated for 16 hrs by proteomic analysis. In kind it is functional. The method, boiled down:
(§3)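 BxPC-3 cells exposed 16 h in triplicate (control, PROTAC) or duplicate (other arms); lysed in RIPA at 4 °C, 75 μg protein per sample. Reduced with DTT (1 h, 55 °C), alkylated with 2-chloroacetamide, acetone-precipitated, trypsin-digested overnight at 37 °C, TMT 10plex labelled, relative quantitation by LC-tandem MS.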

Assay [13] has as its target T1, Protein cereblon/E3 ubiquitin-protein ligase ZFP91. Nature of the assay: Protac activity at CRBN/ZFP91 in human BxPC-3 cells assessed as ZFP91 degradation incubated for 16 hrs by proteomic analysis. In kind it is cell-based. The method, boiled down:
as §3

In assay [14] the target is Protein cereblon/Cold shock domain-containing protein E1 (Homo sapiens) (UniProt Q96SW2+O75534). In words: Protac activity at CRBN/CSDE1 in human BxPC-3 cells assessed as CSDE1 degradation incubated for 16 hrs by proteomic analysis. In kind it is cell-based. The procedure, abridged:
as §2

The target in assay [15] is Protein cereblon/Epithelial discoidin domain-containing receptor 1 (Homo sapiens) (UniProt Q08345+Q96SW2). Nature of the assay: Protac activity at CRBN/DDR1 in human BxPC-3 cells assessed as DDR1 degradation incubated for 16 hrs by proteomic analysis. The assay is classed as cell-based. The procedure, abridged: as §2
Assay [16] addresses Protein cereblon/Protein LTV1 homolog (Homo sapiens) (UniProt Q96SW2+Q96GA3). Nature of the assay: Protac activity at CRBN/LTV1 in human BxPC-3 cells assessed as LTV1 degradation incubated for 16 hrs by proteomic analysis. In kind it is cell-based. The method, boiled down:
as §2

In assay [17] the target is Protein cereblon/WD repeat- and FYVE domain-containing protein 4 (Homo sapiens) (UniProt Q96SW2+Q6ZS81). In words: Protac activity at CRBN/WDFY4 in human BxPC-3 cells assessed as WDFY4 degradation incubated for 16 hrs by proteomic analysis. The assay is classed as cell-based. The procedure, abridged: as §3
Protein cereblon/WD repeat- and FYVE domain-containing protein 4 (Homo sapiens), sequence (Q6ZS81 whole entry, looked up, the tested form may be a part): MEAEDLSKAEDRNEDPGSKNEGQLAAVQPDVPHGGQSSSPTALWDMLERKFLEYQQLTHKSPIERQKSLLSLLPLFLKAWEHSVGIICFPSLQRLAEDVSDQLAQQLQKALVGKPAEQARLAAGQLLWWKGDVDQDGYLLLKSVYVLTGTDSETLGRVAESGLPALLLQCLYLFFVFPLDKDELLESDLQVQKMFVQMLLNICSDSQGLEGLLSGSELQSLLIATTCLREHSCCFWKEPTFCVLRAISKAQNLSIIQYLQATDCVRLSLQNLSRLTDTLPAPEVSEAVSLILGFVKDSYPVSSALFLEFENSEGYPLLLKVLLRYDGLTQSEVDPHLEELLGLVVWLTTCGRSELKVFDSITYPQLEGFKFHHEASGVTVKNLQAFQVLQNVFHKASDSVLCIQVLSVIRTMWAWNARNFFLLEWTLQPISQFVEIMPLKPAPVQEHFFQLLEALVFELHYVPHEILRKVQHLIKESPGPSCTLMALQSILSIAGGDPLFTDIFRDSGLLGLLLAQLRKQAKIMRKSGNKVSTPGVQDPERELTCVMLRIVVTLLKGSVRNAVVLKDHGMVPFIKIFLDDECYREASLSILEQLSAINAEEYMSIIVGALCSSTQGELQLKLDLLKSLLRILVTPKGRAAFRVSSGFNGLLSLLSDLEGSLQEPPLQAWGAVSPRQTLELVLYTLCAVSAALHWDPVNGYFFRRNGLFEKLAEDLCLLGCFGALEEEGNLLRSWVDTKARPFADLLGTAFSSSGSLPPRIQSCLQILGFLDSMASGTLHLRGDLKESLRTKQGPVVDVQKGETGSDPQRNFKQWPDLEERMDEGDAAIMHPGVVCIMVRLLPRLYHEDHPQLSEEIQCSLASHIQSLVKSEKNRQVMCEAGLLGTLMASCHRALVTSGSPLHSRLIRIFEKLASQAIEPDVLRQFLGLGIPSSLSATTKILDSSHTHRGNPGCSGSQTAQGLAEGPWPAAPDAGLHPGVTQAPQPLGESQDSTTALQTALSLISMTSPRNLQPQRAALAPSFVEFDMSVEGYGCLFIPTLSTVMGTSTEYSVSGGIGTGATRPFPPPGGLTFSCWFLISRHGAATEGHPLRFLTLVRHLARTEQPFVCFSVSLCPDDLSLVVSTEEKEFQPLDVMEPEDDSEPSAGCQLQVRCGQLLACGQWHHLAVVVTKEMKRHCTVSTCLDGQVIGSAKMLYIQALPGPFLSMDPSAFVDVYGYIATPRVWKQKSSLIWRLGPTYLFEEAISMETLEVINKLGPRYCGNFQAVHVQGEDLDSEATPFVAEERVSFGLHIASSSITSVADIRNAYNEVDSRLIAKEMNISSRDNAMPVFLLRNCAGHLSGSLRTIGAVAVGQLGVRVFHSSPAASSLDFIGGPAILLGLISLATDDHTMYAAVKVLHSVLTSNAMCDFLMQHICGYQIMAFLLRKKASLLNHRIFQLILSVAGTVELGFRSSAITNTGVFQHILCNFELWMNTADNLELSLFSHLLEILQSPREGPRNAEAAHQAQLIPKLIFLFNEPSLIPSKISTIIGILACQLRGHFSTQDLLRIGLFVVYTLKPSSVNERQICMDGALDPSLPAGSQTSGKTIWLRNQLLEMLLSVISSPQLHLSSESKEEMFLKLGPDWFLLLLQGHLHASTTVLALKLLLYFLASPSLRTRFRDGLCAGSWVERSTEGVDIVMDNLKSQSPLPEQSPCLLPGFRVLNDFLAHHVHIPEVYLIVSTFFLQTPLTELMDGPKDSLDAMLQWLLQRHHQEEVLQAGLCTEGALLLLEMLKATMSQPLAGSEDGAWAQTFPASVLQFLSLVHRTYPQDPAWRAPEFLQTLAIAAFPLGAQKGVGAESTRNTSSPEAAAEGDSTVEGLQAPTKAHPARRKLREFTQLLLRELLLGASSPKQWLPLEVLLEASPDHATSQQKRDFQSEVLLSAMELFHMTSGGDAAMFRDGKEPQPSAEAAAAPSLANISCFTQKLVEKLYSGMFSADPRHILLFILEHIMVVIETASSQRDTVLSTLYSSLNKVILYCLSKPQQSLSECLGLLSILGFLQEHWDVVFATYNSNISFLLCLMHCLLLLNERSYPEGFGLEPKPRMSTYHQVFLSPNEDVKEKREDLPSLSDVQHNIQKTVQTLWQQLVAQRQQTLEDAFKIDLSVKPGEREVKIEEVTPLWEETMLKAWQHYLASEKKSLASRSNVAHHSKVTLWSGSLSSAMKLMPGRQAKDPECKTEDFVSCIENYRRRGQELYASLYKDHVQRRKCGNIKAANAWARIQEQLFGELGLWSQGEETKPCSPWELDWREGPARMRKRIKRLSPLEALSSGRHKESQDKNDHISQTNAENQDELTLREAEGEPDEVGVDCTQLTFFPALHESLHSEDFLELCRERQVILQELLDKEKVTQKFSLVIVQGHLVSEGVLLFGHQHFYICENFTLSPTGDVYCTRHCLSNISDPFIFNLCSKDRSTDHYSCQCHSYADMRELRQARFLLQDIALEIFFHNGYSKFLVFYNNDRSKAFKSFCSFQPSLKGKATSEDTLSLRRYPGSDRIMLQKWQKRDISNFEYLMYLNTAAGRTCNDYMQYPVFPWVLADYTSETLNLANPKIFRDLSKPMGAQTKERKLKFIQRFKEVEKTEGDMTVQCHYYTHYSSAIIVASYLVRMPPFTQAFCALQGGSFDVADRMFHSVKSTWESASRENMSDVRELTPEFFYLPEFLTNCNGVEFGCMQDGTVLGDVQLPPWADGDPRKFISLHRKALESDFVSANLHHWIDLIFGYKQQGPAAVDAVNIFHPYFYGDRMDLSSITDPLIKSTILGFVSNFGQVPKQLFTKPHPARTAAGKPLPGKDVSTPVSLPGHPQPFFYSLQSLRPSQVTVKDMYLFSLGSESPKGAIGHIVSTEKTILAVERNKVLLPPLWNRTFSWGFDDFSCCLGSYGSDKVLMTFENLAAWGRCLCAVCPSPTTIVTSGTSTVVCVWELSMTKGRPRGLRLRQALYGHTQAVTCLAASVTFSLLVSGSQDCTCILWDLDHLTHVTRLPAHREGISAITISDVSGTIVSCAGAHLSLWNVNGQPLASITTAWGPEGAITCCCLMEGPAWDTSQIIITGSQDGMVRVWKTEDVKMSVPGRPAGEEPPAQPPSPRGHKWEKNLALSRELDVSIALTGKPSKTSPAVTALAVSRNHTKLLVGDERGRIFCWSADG
Protein cereblon/WD repeat- and FYVE domain-containing protein 4 (Homo sapiens), sequence (Q96SW2 whole entry, looked up, the tested form may be a part): as the sequence (Q96SW2 whole entry, looked up, other chains not shown) above
The target in assay [18] is Protein cereblon/Apoptosis-stimulating of p53 protein 2 (Homo sapiens) (UniProt Q96SW2+Q13625). Nature of the assay: Protac activity at CRBN/TP53BP2 in human BxPC-3 cells assessed as TP53BP2 degradation incubated for 16 hrs by proteomic analysis. In kind it is cell-based. The procedure, abridged:
as §3

A short description of assay [19]: Upregulation of RND3 protein levels in human BxPC-3 cells incubated for 16 hrs by proteomic analysis. The assay is classed as functional. The method, boiled down: as §3
Assay [20] in a line: Upregulation of GDF15 protein levels in human BxPC-3 cells incubated for 16 hrs by proteomic analysis. The assay is classed as functional. The method, boiled down:
as §3

For assay [21], the target named is T1, Protein cereblon/E3 ubiquitin-protein ligase ZFP91. In words: Protac activity at CRBN/ZFP91 in human BxPC-3 cells assessed as alteration of ZF91 protein levels at 0.5 uM incubated for 16 hrs in presence of NQO1 inhibitor dicoumarol. In kind it is cell-based. The procedure, abridged:
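BxPC-3 cells treated 16 h with or without dicoumarol; carfilzomib added 1 h before treatments. ZFP91 immunoblotted against GAPDH.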

Calls of active or inactive are those of the source. No cut-off for these calls is given here.

Signal transducer and activator of transcription 3 (Homo sapiens), sequence (P40763 whole entry): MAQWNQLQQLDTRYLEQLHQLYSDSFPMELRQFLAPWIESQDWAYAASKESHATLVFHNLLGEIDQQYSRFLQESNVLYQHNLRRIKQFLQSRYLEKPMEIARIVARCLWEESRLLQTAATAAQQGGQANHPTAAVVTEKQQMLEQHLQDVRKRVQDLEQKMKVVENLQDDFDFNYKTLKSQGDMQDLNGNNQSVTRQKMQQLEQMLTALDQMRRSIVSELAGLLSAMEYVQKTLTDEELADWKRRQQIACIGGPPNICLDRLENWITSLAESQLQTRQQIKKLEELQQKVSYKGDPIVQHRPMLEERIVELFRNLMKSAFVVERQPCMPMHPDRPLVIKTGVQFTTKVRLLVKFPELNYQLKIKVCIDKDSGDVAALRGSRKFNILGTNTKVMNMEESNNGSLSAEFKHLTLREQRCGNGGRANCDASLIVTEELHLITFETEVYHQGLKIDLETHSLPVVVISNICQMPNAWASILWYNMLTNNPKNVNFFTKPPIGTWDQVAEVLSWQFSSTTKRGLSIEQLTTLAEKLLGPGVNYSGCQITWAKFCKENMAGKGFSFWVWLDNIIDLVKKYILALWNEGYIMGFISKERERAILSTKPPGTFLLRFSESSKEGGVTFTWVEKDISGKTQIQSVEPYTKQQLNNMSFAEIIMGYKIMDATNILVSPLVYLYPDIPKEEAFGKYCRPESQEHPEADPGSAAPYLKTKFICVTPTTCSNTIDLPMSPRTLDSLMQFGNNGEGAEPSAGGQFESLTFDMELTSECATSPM

Take `O=C1CCC(N2C(=O)c3cccc(NCCCCCC4CCN(CCNC(=O)c5cc6c(o5)C(=O)c5ccccc5C6=O)CC4)c3C2=O)C(=O)N1` (configuration not stated): the inhibition entry in [1] was “inactive”. Besides, the inhibition entry in assay [2] was “Active”. Besides, the outcome (in the assay with BXPC-3; in [9]) was Active. In addition, the log2FC in assay [3] was -0.96; in assay [4], -0.67; in assay [5], -0.9; in assay [6] it was -0.59; in assay [7], 0.62; in assay [10], -0.68. Besides, the log2FC in assay [11] was -0.63; in assay [12], 1.54; in assay [13], -0.62; in assay [14], -0.75; in [15], -0.73; in assay [16], -0.69. Besides, the log2FC in assay [17] was -0.78; in assay [18], -1.02; in [19] it was 0.98; in assay [20], 0.69. Besides, the result in assay [8] and in [21] was inactive.

The record behind these values is ChEMBL document CHEMBL4706672 (J Med Chem, 2021).
